From PMC11962346 (Chemistry (Weinheim an Der Bergstrasse, Germany), 2025)
*1 amine or outer side, *2 acyl side, *3 side chain or, on linkers, in order; H or OH if unused. Where a SMILES comes first, the peptide text is derived from it. Bridges are numbered along the chain shown (N, C = ends). The star is where a group is joined. X1 = CC(C)C[C@@H](CNC(=O)N1C[C@@H](SCCCCCC[*:1])C[C@H]1C(N)=O)NC(=O)NC[C@H](CC(C)C)N[*:2]; X4 = CC(C)C[C@@H](CNC(=O)N1CCC[C@H]1C(N)=O)NC(=O)NC[C@H](CC(C)C)N*; X2 = CC(C)C[C@@H](CNC(=O)N[C@@H](C)CNC(=O)N1CCC[C@H]1C(N)=O)N*

Assays:
p53‐hDMX interaction = target: T1, p53‐hDMX interaction (Homo sapiens, UniProt O15151); test: TR-FRET; type: binding; conditions: for IC50: IC50±SEM hDMX, 9-point curves in duplicates; for inhibition at 0.1 µM: read-out: Inhibition at 100 nM (%) hDMX
T1 sequence (O15151 1-490): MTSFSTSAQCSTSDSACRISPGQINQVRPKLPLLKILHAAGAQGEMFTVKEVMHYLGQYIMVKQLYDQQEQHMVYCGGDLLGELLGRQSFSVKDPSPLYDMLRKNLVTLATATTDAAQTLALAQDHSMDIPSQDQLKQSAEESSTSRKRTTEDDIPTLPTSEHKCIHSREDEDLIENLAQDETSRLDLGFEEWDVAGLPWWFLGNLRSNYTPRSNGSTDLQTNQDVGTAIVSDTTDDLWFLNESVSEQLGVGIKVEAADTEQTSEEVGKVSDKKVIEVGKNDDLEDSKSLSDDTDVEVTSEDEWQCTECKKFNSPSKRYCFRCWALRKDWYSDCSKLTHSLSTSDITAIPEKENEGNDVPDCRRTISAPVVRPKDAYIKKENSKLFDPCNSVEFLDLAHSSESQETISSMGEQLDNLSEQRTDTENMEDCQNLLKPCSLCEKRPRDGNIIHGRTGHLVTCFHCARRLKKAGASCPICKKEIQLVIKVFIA

p53‐hDM2 interaction = p53‐hDM2 interaction (Homo sapiens, UniProt Q00987); test: TR-FRET; type: binding; conditions: for IC50: IC50±SEM hDM2, 9-point curves in duplicates; for inhibition at 0.1 µM: read-out: Inhibition at 100 nM (%) hDM2
HCT116 cells [1] = test: MTS cell viability assay; type: cell-based, human; conditions: 3 days of incubation
Procedure, shortened: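 HCT116 cells (passages 47–50; DMEM, 10% heat-inactivated FCS, 37 °C, 5% CO₂) seeded at 3×10³ cells/well with test compound at various concentrations in serum-free medium for 8 h. Serum (10%) then added for 64 h more. MTS reagent added, absorbance read at 490 nm, % viability taken versus untreated cells. Two independent experiments, three technical replicates each.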

HCT116 cells [2] = test: RT-qPCR of p53 target genes p21 and hDM2; type: cell-based, human; conditions: 6 hours treatment, n=3
p53wt HCT116 cells = test: Western blot of p53 protein levels; type: cell-based, human; conditions: 6 hours treatment, 0.1 to 40 µM
Procedure, shortened: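 p53wt HCT116 cells in exponential growth, seeded one day ahead, were exposed to test compound for 6 h without serum, then lysed in RIPA. SDS-PAGE, wet transfer to nitrocellulose, 5% BSA/TBS-T block 1 h RT. Anti-p53 and anti-GAPDH overnight at 4 °C, infrared anti-mouse secondary 1.5 h RT. Positive control was a reference hDM2 inhibitor. Three independent biological replicates.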

p53‐hDM2 interaction, sequence (Q00987 whole entry): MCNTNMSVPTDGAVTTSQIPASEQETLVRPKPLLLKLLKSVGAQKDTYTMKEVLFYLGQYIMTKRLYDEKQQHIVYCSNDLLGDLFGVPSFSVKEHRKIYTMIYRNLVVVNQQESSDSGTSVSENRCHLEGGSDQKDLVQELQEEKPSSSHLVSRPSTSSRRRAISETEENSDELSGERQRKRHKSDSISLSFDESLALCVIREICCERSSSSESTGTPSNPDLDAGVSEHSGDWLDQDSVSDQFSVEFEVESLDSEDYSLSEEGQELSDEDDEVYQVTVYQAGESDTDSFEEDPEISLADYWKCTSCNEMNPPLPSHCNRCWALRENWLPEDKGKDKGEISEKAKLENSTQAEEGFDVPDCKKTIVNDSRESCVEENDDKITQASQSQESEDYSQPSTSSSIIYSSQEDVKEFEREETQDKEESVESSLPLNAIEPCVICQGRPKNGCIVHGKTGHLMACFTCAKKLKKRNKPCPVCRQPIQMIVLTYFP

## CC(C)C[C@H]1CNC(=O)N2C[C@H](C[C@H]2C(N)=O)SCCCCCCSC[C@H](NC(=O)[C@H](Cc2ccccc2)NC(=O)[C@H](CO)NC(=O)[C@@H](N)[C@@H](C)O)C(=O)N[C@@H](CCC(=O)O)C(=O)N[C@@H](Cc2ccc(O)cc2)C(=O)N[C@@H](Cc2c[nH]c3ccccc23)C(=O)N[C@@H](C)C(=O)N[C@@H](CC(C)C)CNC(=O)N1 [Compound 8 a] (H-TSFCEYWA; linker 4-C via X1)
p53‐hDMX interaction
  IC50: 75 ± 4 nM
  inhibition at 0.1 µM: 66%
p53‐hDM2 interaction
  IC50: 1.91 ± 0.05 nM
  inhibition at 0.1 µM: 99%

## CC(C)C[C@@H](CNC(=O)N1CCC[C@H]1C(N)=O)NC(=O)NC[C@H](CC(C)C)NC(=O)[C@H](C)NC(=O)[C@H](Cc1c[nH]c2ccccc12)NC(=O)[C@H](Cc1ccc(O)cc1)NC(=O)[C@H](CCC(=O)O)NC(=O)[C@H](C)NC(=O)[C@H](Cc1ccccc1)NC(=O)[C@H](CO)NC(=O)[C@@H](N)[C@@H](C)O [Compound 4] (H-TSFAEYWA-X4)
p53‐hDMX interaction
  IC50: 115 ± 5 nM
  inhibition at 0.1 µM: 46%
p53‐hDM2 interaction
  IC50: 6.13 ± 0.08 nM
  inhibition at 0.1 µM: 99%

## CC(C)C[C@@H](CNC(=O)N[C@@H](C)CNC(=O)N1CCC[C@H]1C(N)=O)NC(=O)[C@H](C)NC(=O)[C@H](Cc1c[nH]c2ccccc12)NC(=O)[C@H](Cc1ccc(O)cc1)NC(=O)[C@H](CCC(=O)O)NC(=O)[C@H](C)NC(=O)[C@H](Cc1ccccc1)NC(=O)[C@H](CO)NC(=O)[C@@H](N)[C@@H](C)O [Compound 3] (H-TSFAEYWA-X2)
p53‐hDMX interaction
  IC50: 247 ± 42 nM
  inhibition at 0.1 µM: 19%
p53‐hDM2 interaction
  IC50: 54 ± 17 nM
  inhibition at 0.1 µM: 43%

## CC(=O)N[C@@H](CCCCN)C(=O)N[C@H](C(=O)N[C@@H](Cc1ccccc1)C(=O)N[C@H]1CSCCCCCCS[C@H]2C[C@@H](C(N)=O)N(C2)C(=O)NC[C@H](CC(C)C)NC(=O)NC[C@H](CC(C)C)NC(=O)[C@H](C)NC(=O)[C@H](Cc2c[nH]c3ccccc23)NC(=O)[C@H](Cc2ccc(O)cc2)NC(=O)[C@H](CCC(=O)O)NC1=O)[C@@H](C)O [Compound 10 a] (Ac-KTFCEYWA; linker 4-C via X1)
HCT116 cells [1]
  viability of p53wt HCT116 cells (in words): effective in reducing the viability of p53wt HCT116 cells in a concentration‐dependent manner
HCT116 cells [2]
  mRNA of target genes p21 and hDM2 (RT-qPCR): dose‐dependent induction of mRNA of target genes p21 and hDM2
p53wt HCT116 cells
  p53 protein levels (western blot): dose‐dependent increase of p53 levels
p53‐hDMX interaction
  IC50: 63 ± 12 nM
p53‐hDM2 interaction
  IC50: 3 ± 0.1 nM
